System: MS2 coat protein
Test: apparent Kd, MS2 coat protein; higher = weaker binding; RNA-MaP array; FMN 200 µM where present
Procedure, shortened: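 Apparent Kd: the median of filtered binding-curve fits from single clusters. Designs were transcribed on Illumina sequencing-chip clusters by stalled E. coli RNA polymerase and titrated with SNAP-549-labelled MS2 coat protein from 0.7 or 1.5 nM, doubling to 3 µM, in 100 mM Tris-HCl pH 7.5, 80 mM KCl, 4 mM MgCl2, BSA, DTT, yeast tRNA and Tween-20. Each series ran without and then with constant ligand, and green signal was normalised to red-channel RNA signal and control-cluster median Fmax.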

[1] = designed as: ON switch for flavin mononucleotide, no ligand
[2] = ligand present: flavin mononucleotide, designed as: ON switch for flavin mononucleotide
[3] = designed as: OFF switch for flavin mononucleotide, no ligand
[4] = ligand present: flavin mononucleotide, designed as: OFF switch for flavin mononucleotide

Row | Sequence | apparent Kd [1] | apparent Kd [2] | apparent Kd [3] | apparent Kd [4]
1 | GGGAACAUCGGAGGAUAUCAUGUAAAUACAUGAGGAUCACCCAUGUCGAUGGAGACAUCGGAGAUUGAGAAGGCCGAUGUACCG | 173 nM | 9.66 nM | – | –
2 | GGGAGUGAAGGAUAUACAUGAGGAUCACCCAUGUGGGAGGAGAGAGGUGAGGAGGCUGGUAGAAGGUCAGGAUG | – | – | 60.2 nM | 51.2 nM
3 | GGGCCCGGAGGAUAUACAAUGGGCCCGGGAAACCGGGUUUUACAUGAGGAUCACCCAUGUAGAAGGCCGGGUUU | – | – | 14.5 nM | 15.4 nM
4 | GGGCCCGGAGGAUAUACAUGAGGAUCACCCAUGUAGGGCCCGGGUAUUCCCGGGUUUUGUAGAAGGCCGGGCCC | – | – | – | 30.1 nM
5 | GGGCCCGGAGGAUAUACAUGAGGAUCACCCAUGUAGGGCCCGGGUAUUUUUGGGCCCUGUAGAAGGUUGGGCCC | – | – | 11.5 nM | 12.2 nM
6 | GGGCCGUAGUAGAAGGGAUAUACGUUAGGUAUAUCAGGAUAUACAUGAGGAUCACCCAUGUUCUAACAGUGAUAGUCCUCCCUU | – | – | 15.5 nM | 33.1 nM
7 | GGGCUCGGAGGAUAUACAUGAGGAUCACCCAUGUACUCGGGCUCUAUUGGGCUCGGGUGUAGAAGGUCGGGCUC | – | – | 14.9 nM | 14.6 nM
8 | GGGUACAUCGAAGGAUAUCAUGUAAAUACAUGAGGAUCACCCAUGUCGAUGGAGACAUCGGAGAUUGAGAAGGCCGAUGUACCG | 338 nM | 28.1 nM | – | –
9 | GGGUACAUCGCAGGAUAUCAUGUAAAUACAUGAGGAUCACCCAUGUCGAUGGAGACAUCGGAGAUUGAGAAGGCCGAUGUACCG | 622 nM | 322 nM | – | –
10 | GGGUACAUCGGAGGAUAUCAUAUAAAUACAUGAGGAUCACCCAUGUCGAUGGAGACAUCGGAGAUUGAGAAGGCCGAUGUACCG | 8.43 nM | 5.54 nM | – | –
11 | GGGUACAUCGGAGGAUAUCAUGUAAAUACAUGAGGAUCACCCAUGUCGAUCGAGACAUCGGAGAUUGAGAAGGCCGAUGUACCG | 163 nM | 286 nM | – | –
12 | GGGUACAUCGGAGGAUAUCAUGUAAAUACAUGAGGAUCACCCAUGUCGAUGGAGACAUCGGAGAUUAAGAAGGCCGAUGUACCG | 801 nM | 842 nM | – | –
13 | GGGUACAUCGGAGGAUAUCAUGUAAAUACAUGAGGAUCACCCAUGUCGAUGGAGACAUCGGAGAUUGAGAAGGCCGAUCUACCG | 213 nM | 9.94 nM | – | –
14 | GGGUACAUCGGAGGAUAUCAUGUAAAUACAUGAGGAUCACCCAUGUCGAUGGAGAGAUCGGAGAUUGAGAAGGCCGAUGUACCG | 97.4 nM | 41 nM | – | –
15 | GGGUACAUGGGAGGAUAUCCUCAAGAGACAUGAGGAUCACCCAUGUAUUAUAAGCCGAAAGGCAUGGAGAAGGCCCAUGUACCG | 62 nM | 19.1 nM | – | –
16 | GGGUACAUUGGAGGAUAUCAUGUAAAUACAUGAGGAUCACCCAUGUCGAUGGAGACAUCGGAGAUUGAGAAGGCCGAUGUACCG | 183 nM | 9.08 nM | – | –
17 | GGGUAGUGAGGAUAUCGUUGUUAGGAGGAGUAGGUAGGAGGCGAGAAGGCACAUGAGGAUCACCCAUGUAUGGA | – | – | 36.2 nM | 33.3 nM
18 | GGGUCCGCUCGAGGAUAUAGCUGCAUGUAGUGUCCUGAGGCACAUGAGGAUCACCCAUGUGUAGGCUAGAAGGCGACGGACACU | – | – | 50 nM | 114 nM
19 | GGGUGGCGUAGAGGAUAUGUGGUACAUGAGGAUCACCCAUGUGCAUAUGAUGUUCGUGUGUCAUCAUAGAAGGCUACGUCGCUA | 132 nM | 62.9 nM | – | –
20 | GGGUUGUGAGGAUAUUAGUUGUACGUCAAUAGACGUAUAGGUGAGAAGGCACAUGAGGAUCACCCAUGUUCCUG | – | – | 23.8 nM | 56.9 nM
21 | GGGUUUGGAGGAUAUACAUGAGGAUCACCCAUGUAGGGUUUGGGUAUUCCCGGGCCCUGUAGAAGGCCGGGCCC | – | – | 16.6 nM | 20.4 nM
22 | GGUAAACAUGAGGAUCACCCAUGUAAUAAUAUGGGAGGAUAUGGGAAUUAAUUAAUUAAACCAGAAGGCCUAAUUG | 216 nM | 25.6 nM | – | –
23 | GGUAAGAUGCAGAAGGUGUUAGCUAGAGCUACGACAUGAGGAUCACCCAUGUACUAGAAACAGUACAAGGAUAUGCAUCUUACC | 18.4 nM | 6.38 nM | – | –

From the EternaBench riboswitch data
